Measured values as given in ChEMBL document CHEMBL1124246, “Evaluation of the side arm of (naphthylvinyl)pyridinium inhibitors of choline acetyltransferase” (J Med Chem, 1988).
The source made the active and inactive calls. The calls are words filed in the database; no cut-off is given here.

Target: T1, Choline O-acetyltransferase (Rattus norvegicus) (UniProt P32738)
T1 sequence (whole entry): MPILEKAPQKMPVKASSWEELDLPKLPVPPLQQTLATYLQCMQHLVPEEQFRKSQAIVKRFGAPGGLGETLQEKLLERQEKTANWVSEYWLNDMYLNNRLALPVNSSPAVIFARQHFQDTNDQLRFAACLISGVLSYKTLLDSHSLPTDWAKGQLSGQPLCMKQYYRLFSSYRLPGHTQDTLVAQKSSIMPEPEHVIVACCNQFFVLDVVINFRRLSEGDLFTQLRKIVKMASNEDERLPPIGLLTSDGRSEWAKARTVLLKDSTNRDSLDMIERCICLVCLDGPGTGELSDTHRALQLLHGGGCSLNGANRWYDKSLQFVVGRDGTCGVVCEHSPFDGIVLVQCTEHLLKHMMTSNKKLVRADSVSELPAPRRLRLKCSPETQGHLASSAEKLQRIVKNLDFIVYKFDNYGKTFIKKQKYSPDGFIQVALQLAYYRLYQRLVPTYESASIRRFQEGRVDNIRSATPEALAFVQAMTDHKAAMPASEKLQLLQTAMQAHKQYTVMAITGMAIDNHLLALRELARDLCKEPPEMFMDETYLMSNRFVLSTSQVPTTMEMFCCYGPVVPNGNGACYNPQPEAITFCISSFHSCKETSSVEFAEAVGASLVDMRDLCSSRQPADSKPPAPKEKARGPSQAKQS
Assay: Inhibition of choline acetyltransferase (ChAT) activity; NI is no inhibition observed up to 0.001 M
Conditions: not given

In the case of C[N+]1=CC=NC1/C=C/c1cccc2ccccc12 (stereo not given), the I50 is reported as “inactive”.

Test system: not listed separately
Assay: Degree of specificity expressed as the ratio of I50 of AChE to I50 of ChAT
Conditions: not given
Outline: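 Ratio of AChE I50 to ChAT I50. ChAT: partially purified rat brain enzyme, 3 min at 37 °C, 0.1 mM [14C]acetyl-CoA, 5 mM choline. AChE: commercial enzyme, 10 min at 37 °C, [14C]acetylcholine, 1% Triton-X. Radiometric read-out for both; inhibitors tested 10^-3–10^-8 M.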

Going from CCOC(=O)C(C(=O)OCC)[n+]1ccc(/C=C/c2cccc3ccccc23)cc1 to CCOC(=O)C[n+]1ccc(/C=C/c2cccc3ccccc23)cc1, the Ratio rises from 24 to 32.

First: Cc1c[n+](CC(N)=O)ccc1/C=C/c1cccc2ccccc12
Second: CCOC(=O)C[n+]1ccc(/C=C/c2cccc3ccccc23)c(C)c1
The Ratio of the first is higher: 132 for the first, 8 for the second.

Compared with O=C(CBr)C[n+]1ccc(/C=C/c2cccc3ccccc23)cc1, O=C(CO)C[n+]1ccc(/C=C/c2cccc3ccccc23)cc1 is higher in Ratio: 4 for the first, greater than 200 for the second.

Compared with CCCC[n+]1ccc(/C=C/c2cccc3ccccc23)cc1, CCC[n+]1ccc(/C=C/c2cccc3ccccc23)cc1 is higher in Ratio: 11 for the first, 92 for the second.

Compared with NC(=O)C[n+]1ccc(/C=C/c2cccc3ccccc23)cc1, CC(=O)C[n+]1ccc(/C=C/c2cccc3ccccc23)cc1 is lower in Ratio: 296 for the first, 8 for the second.

Going from CCNC(=O)NC(=O)C[n+]1ccc(/C=C/c2cccc3ccccc23)cc1 to NC(=O)NC(=O)C[n+]1ccc(/C=C/c2cccc3ccccc23)cc1, the Ratio rises from 33 to 38.

First: Cc1c[n+](CCC(=O)O)ccc1/C=C/c1cccc2ccccc12
Second: Cc1c[n+](CCO)ccc1/C=C/c1cccc2ccccc12
The Ratio of the first is higher: 17 for the first, 16 for the second.

O=C(O)CC[n+]1ccc(/C=C/c2cccc3ccccc23)cc1 and O=C(O)C[n+]1ccc(/C=C/c2cccc3ccccc23)cc1 cannot be ordered by Ratio: 25 for the first, greater than 22 for the second.

Compared with CCCCCCC(C)OC(=O)CC(=O)C[n+]1ccc(/C=C/c2cccc3ccccc23)cc1 (stereo not given), NCCC[n+]1ccc(/C=C/c2cccc3ccccc23)cc1 is higher in Ratio: 7 for the first, 42 for the second.

First: OCCC[n+]1ccc(/C=C/c2cccc3ccccc23)cc1
Second: OCC[n+]1ccc(/C=C/c2cccc3ccccc23)cc1
The Ratio of the first is lower: 28 for the first, 40 for the second.

Going from Cc1c[n+](CCN)ccc1/C=C/c1cccc2ccccc12 to NCC[n+]1ccc(/C=C/c2cccc3ccccc23)cc1, the Ratio rises from 6 to 16.

C(=C\c1cccc2ccccc12)/c1ccncc1 and C[n+]1ccc(/C=C/c2cccc3ccccc23)cc1 cannot be ordered by Ratio: greater than 26 for the first, 77 for the second.

In the case of Cc1cnccc1/C=C/c1cccc2ccccc12, the Ratio is reported as greater than 25.

Target: T2, Choline O-acetyltransferase (Rattus norvegicus, UniProt P32738)
T2 sequence (P32738 whole entry): T1 sequence (whole entry)
Assay: (§1) Inhibition of choline acetyltransferase (ChAT) activity
Conditions: read-out: I50

Compared with CCOC(=O)C(C(=O)OCC)[n+]1ccc(/C=C/c2cccc3ccccc23)cc1, CCOC(=O)C[n+]1ccc(/C=C/c2cccc3ccccc23)cc1 is 21-fold lower in IC50: 21 µM for the first, 1 µM for the second. The second is the more potent here.

Going from Cc1c[n+](CC(N)=O)ccc1/C=C/c1cccc2ccccc12 to CCOC(=O)C[n+]1ccc(/C=C/c2cccc3ccccc23)c(C)c1, the IC50 rises from 0.34 µM to 1.2 µM (3.5-fold). The first is the more potent here.

Compared with O=C(CBr)C[n+]1ccc(/C=C/c2cccc3ccccc23)cc1, O=C(CO)C[n+]1ccc(/C=C/c2cccc3ccccc23)cc1 is 3.3-fold lower in IC50: 10 µM for the first, 3 µM for the second. The second is the more potent here.

First: CCCC[n+]1ccc(/C=C/c2cccc3ccccc23)cc1
Second: CCC[n+]1ccc(/C=C/c2cccc3ccccc23)cc1
The IC50 of the first is 1.9-fold higher: 0.37 µM for the first, 0.19 µM for the second.

Compared with NC(=O)C[n+]1ccc(/C=C/c2cccc3ccccc23)cc1, CC(=O)C[n+]1ccc(/C=C/c2cccc3ccccc23)cc1 is 14-fold higher in IC50: 0.27 µM for the first, 3.7 µM for the second.

CCNC(=O)NC(=O)C[n+]1ccc(/C=C/c2cccc3ccccc23)cc1 and NC(=O)NC(=O)C[n+]1ccc(/C=C/c2cccc3ccccc23)cc1 are within 1.5-fold of each other in IC50: 3.9 µM for the first, 3.7 µM for the second.

First: Cc1c[n+](CCC(=O)O)ccc1/C=C/c1cccc2ccccc12
Second: Cc1c[n+](CCO)ccc1/C=C/c1cccc2ccccc12
The IC50 of the first is 26-fold higher: 45 µM for the first, 1.7 µM for the second.

O=C(O)CC[n+]1ccc(/C=C/c2cccc3ccccc23)cc1 and O=C(O)C[n+]1ccc(/C=C/c2cccc3ccccc23)cc1 are within 1.5-fold of each other in IC50: 40 µM for the first, 46 µM for the second.

Going from CCCCCCC(C)OC(=O)CC(=O)C[n+]1ccc(/C=C/c2cccc3ccccc23)cc1 (stereo not given) to NCCC[n+]1ccc(/C=C/c2cccc3ccccc23)cc1, the IC50 falls from 50 µM to 5.3 µM (9.4-fold). The second is the more potent here.

OCCC[n+]1ccc(/C=C/c2cccc3ccccc23)cc1 and OCC[n+]1ccc(/C=C/c2cccc3ccccc23)cc1 are within 1.5-fold of each other in IC50: 1.3 µM for the first, 1.7 µM for the second.

Cc1c[n+](CCN)ccc1/C=C/c1cccc2ccccc12 and NCC[n+]1ccc(/C=C/c2cccc3ccccc23)cc1 are within 1.5-fold of each other in IC50: 5 µM for the first, 3.9 µM for the second.

First: C(=C\c1cccc2ccccc12)/c1ccncc1
Second: C[n+]1ccc(/C=C/c2cccc3ccccc23)cc1
The IC50 of the first is 97-fold higher: 38 µM for the first, 0.39 µM for the second.

For Cc1cnccc1/C=C/c1cccc2ccccc12, the IC50 was 40 µM.

Target: T3, Acetylcholinesterase (Rattus norvegicus) (UniProt P37136)
T3 sequence (whole entry): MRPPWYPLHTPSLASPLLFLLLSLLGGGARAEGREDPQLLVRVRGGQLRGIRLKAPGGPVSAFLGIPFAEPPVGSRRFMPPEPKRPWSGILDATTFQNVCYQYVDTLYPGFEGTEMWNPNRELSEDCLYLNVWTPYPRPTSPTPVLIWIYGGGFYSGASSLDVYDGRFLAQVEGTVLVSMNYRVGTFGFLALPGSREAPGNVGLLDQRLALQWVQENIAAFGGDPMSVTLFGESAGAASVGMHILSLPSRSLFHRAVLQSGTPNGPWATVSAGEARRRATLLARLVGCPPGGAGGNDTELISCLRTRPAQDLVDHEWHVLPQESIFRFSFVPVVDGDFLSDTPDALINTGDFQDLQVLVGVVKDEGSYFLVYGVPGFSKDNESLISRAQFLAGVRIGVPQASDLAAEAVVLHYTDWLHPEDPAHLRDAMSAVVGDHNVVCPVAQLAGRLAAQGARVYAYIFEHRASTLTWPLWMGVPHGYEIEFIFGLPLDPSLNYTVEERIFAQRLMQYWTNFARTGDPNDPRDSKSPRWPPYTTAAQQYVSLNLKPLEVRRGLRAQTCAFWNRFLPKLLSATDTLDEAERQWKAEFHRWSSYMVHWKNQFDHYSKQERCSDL
Conditions: not given

In the case of CCNC(=O)NC(=O)CBr, the I50 is reported as “inactive”.
With O=C(O)C[n+]1ccc(/C=C/c2cccc3ccccc23)cc1 the I50 was “inactive”.
With C(=C\c1cccc2ccccc12)/c1ccncc1 the I50 was “inactive”.
In the case of NC(=O)NC(=O)CBr, the I50 is reported as “inactive”.
With Cc1cnccc1/C=C/c1cccc2ccccc12 the I50 was “inactive”.

Target: T4, Acetylcholinesterase (Rattus norvegicus, UniProt P37136)
T4 sequence (P37136 whole entry): T3 sequence (whole entry)
Assay: Inhibition of acetylcholinesterase (AChE) activity
Conditions: read-out: I50

First: CCOC(=O)C(C(=O)OCC)[n+]1ccc(/C=C/c2cccc3ccccc23)cc1
Second: CCOC(=O)C[n+]1ccc(/C=C/c2cccc3ccccc23)cc1
The IC50 of the first is 16-fold higher: 500 µM for the first, 32 µM for the second.

Going from Cc1c[n+](CC(N)=O)ccc1/C=C/c1cccc2ccccc12 to CCOC(=O)C[n+]1ccc(/C=C/c2cccc3ccccc23)c(C)c1, the IC50 falls from 45 µM to 10 µM (4.5-fold). The second is the more potent here.

Going from O=C(CBr)C[n+]1ccc(/C=C/c2cccc3ccccc23)cc1 to NC(=O)C[n+]1ccc(/C=C/c2cccc3ccccc23)cc1, the IC50 rises from 40 µM to 80 µM (2-fold).

First: CCCC[n+]1ccc(/C=C/c2cccc3ccccc23)cc1
Second: CCC[n+]1ccc(/C=C/c2cccc3ccccc23)cc1
The IC50 of the first is 4.5-fold lower: 3.9 µM for the first, 17.5 µM for the second. The first is the more potent here.

Going from CC(=O)C[n+]1ccc(/C=C/c2cccc3ccccc23)cc1 to OCC[n+]1ccc(/C=C/c2cccc3ccccc23)cc1, the IC50 rises from 31 µM to 68 µM (2.2-fold).

CCNC(=O)NC(=O)C[n+]1ccc(/C=C/c2cccc3ccccc23)cc1 and NC(=O)NC(=O)C[n+]1ccc(/C=C/c2cccc3ccccc23)cc1 are within 1.5-fold of each other in IC50: 130 µM for the first, 140 µM for the second.

First: Cc1c[n+](CCC(=O)O)ccc1/C=C/c1cccc2ccccc12
Second: Cc1c[n+](CCO)ccc1/C=C/c1cccc2ccccc12
The IC50 of the first is 28-fold higher: 750 µM for the first, 27 µM for the second. The second is the more potent here.

Compared with O=C(O)CC[n+]1ccc(/C=C/c2cccc3ccccc23)cc1, NCC[n+]1ccc(/C=C/c2cccc3ccccc23)cc1 is 16-fold lower in IC50: 1000 µM for the first, 64 µM for the second. The second is the more potent here.

First: CCCCCCC(C)OC(=O)CC(=O)C[n+]1ccc(/C=C/c2cccc3ccccc23)cc1 (stereo not given)
Second: NCCC[n+]1ccc(/C=C/c2cccc3ccccc23)cc1
The IC50 of the first is 1.6-fold higher: 350 µM for the first, 220 µM for the second. The second is the more potent here.

First: C[N+]1=CC=NC1/C=C/c1cccc2ccccc12 (stereo not given)
Second: C[n+]1ccc(/C=C/c2cccc3ccccc23)cc1
The IC50 of the first is 1.7-fold higher: 51 µM for the first, 30 µM for the second.

OCCC[n+]1ccc(/C=C/c2cccc3ccccc23)cc1 and Cc1c[n+](CCN)ccc1/C=C/c1cccc2ccccc12 are within 1.5-fold of each other in IC50: 36 µM for the first, 30 µM for the second.

Target: T2, Choline O-acetyltransferase
Assay: as §1
Conditions: read-out: I50
Outline: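 Rat brain enzyme, partially purified (through CM-Sephadex batch elution), stored -20 °C, diluted for linear kinetics. Radiolabelled product counted by scintillation. Inhibitors tested 10^-3–10^-8 M; I50 reported.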

Compared with CCNC(=O)NC(=O)CBr, NC(=O)NC(=O)CBr is 1.9-fold lower in IC50: 250 µM for the first, 130 µM for the second. The second is the more potent here.
